Data from ChEMBL document CHEMBL4428115, “Molecular docking studies, biological and toxicity evaluation of dihydroisoquinoline derivatives as potential anticancer agents” (Bioorg Med Chem, 2016).
pIC50: −log10 of the molar value. Calls of active or inactive are those of the source. The calls are words filed in the database; no cut-off is given here.

Legend:
MCF7 [1] = assay: Potency index, ratio of bestatin IC50 to compound IC50 for human MCF7 cells; type: functional
[2] = Acute toxicity in New Zealand albino rabbit assessed as conjunctiva at 0.068 g applied to conjunctival sac of eye measured 1 to 72 hrs post dose; set-up: species or system Oryctolagus cuniculus; details: in vivo, topical_or_ocular
[3] = Selectivity index, ratio of IC50 for mouse BALB/3T3 cells to IC50 for human CCRF-CEM cells; type: toxicity; details: BALB/3T3 cells versus CCRF-CEM cells, read-out: Ratio IC50
[4] = Selectivity index, ratio of IC50 for mouse BALB/3T3 cells to IC50 for human Raji cells; type: toxicity; details: BALB/3T3 cells versus Raji cells, read-out: Ratio IC50
[5] = Selectivity index, ratio of IC50 for mouse BALB/3T3 cells to IC50 for human K562 cells; type: toxicity; details: BALB/3T3 cells versus K562 cells, read-out: Ratio IC50
MV4-11 = assay: Antiproliferative activity against human MV411 cells; type: functional, cell-based
PC-3 = assay: Antiproliferative activity against human PC3 cells; type: functional, cell-based
[6] = Acute toxicity in Balbc/cmdb mouse assessed as clinical signs at 2000 mg/kg, po administered as single dose in third stage of experiment measured immediately post dose; type: organism-based; details: in vivo
Summary of the method: (§1)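 Acute toxic class method per OECD Guideline 423 / EU Method B.1 tris, run in three stages of three female Balbc/cmdb mice each. Fasted about 3 h, then given a single dose by metal stomach tube in DMSO at 0.5 mL/100 g bw. Stage doses were 300, 2000, then 2000 mg/kg bw. General and detailed clinical observations daily for 14 days; body weights recorded.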

LoVo = assay: Antiproliferative activity against human LoVo cells; type: functional, cell-based
HL-60 [7] = assay: Decrease in mitochondrial membrane potential in human HL60 cells at 3 ug/ml after 24 hrs using JC-1 staining based flow cytometry relative to control; type: functional, cell-based
Summary of the method: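 HL-60 treated 24 h at 3 µg/mL alongside DMSO control; […] for 24 h served as the low-potential control. Cells stained with JC-1 at 10 µg/mL final for 30 min at 37°C in the dark, washed, and analysed by flow cytometry (red aggregates vs green monomers). Three independent experiments, mean ± SD.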

[8] = Acute toxicity in Balbc/cmdb mouse assessed as clinical signs at 2000 mg/kg, po administered as single dose in second stage of experiment measured immediately post dose; type: organism-based; details: in vivo; summary of the method: as §1
K562 = assay: Antiproliferative activity against human K562 cells; type: functional, cell-based
[9] = Selectivity index, ratio of IC50 for mouse BALB/3T3 cells to IC50 for human LNCAP cells; type: toxicity; details: BALB/3T3 cells versus LNCAP cells, read-out: Ratio IC50
[10] = Selectivity index, ratio of IC50 for mouse BALB/3T3 cells to IC50 for human HL60 cells; type: toxicity; details: BALB/3T3 cells versus HL60 cells, read-out: Ratio IC50
Summary of the method: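 Ratio of the BALB/3T3 IC50 to the HL-60 or HL-60/MX2 IC50. Cells were plated at 1 × 10^4 per well 24 h before dosing and exposed for 72 h to 0.01–1000 µg/mL from DMSO stock. BALB/3T3 was read by SRB (TCA fix, 540 nm) and the leukemia lines by MTT (4 h, SDS/DMF lysis, 570 nm). Triplicates; 3–5 experiments.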

Raji = assay: Antiproliferative activity against human Raji cells; type: functional, cell-based
[11] = Antioxidant activity assessed as DPPH free radical scavenging activity; type: functional
[12] = Selectivity index, ratio of IC50 for mouse BALB/3T3 cells to IC50 for human A498 cells
[13] = Selectivity index, ratio of IC50 for mouse BALB/3T3 cells to IC50 for human MCF7 cells; type: toxicity; details: BALB/3T3 cells versus MCF7 cells, read-out: Ratio IC50
Summary of the method: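 Selectivity index is the BALB/3T3 IC50 divided by the MCF-7 IC50. Both adherent lines were plated at 1 × 10^4 per well, dosed 24 h later with 0.01–1000 µg/mL (diluted from 20 mg/mL DMSO stock) for 72 h, then fixed with cold TCA and stained with SRB, reading at 540 nm. Triplicate wells; 3–5 repeat experiments.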

[14] = Selectivity index, ratio of IC50 for mouse BALB/3T3 cells to IC50 for human DU145 cells
[15] = Selectivity index, ratio of IC50 for human MCF10 cells to IC50 for human MCF7 cells; type: toxicity; details: MCF10 cells versus MCF7 cells, read-out: Ratio IC50
Summary of the method: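 Selectivity index is the ratio of the IC50 for the normal line to the IC50 for the cancer line. Both IC50 values come from 72 h antiproliferative assays: SRB for adherent cells, MTT for HL-60.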

MCF10 = assay: Antiproliferative activity against human MCF10 cells after 72 hrs by SRB assay; type: cell-based; details: MCF10, 72 h
Summary of the method: (§2)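 Adherent cells plated at 1 × 10^4 per well 24 h before treatment, then exposed 72 h to compounds diluted from 20 mg/mL DMSO stock (0.01–1000 µg/mL). Fixed in cold 50% TCA at 4°C for 1 h, stained with 0.4% sulforhodamine B, bound dye extracted with 10 mM Tris, OD at 540 nm. Triplicates, 3–5 experiments; IC50 per experiment, mean ± SD.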

CCRF-CEM = assay: Antiproliferative activity against human CCRF-CEM cells; type: functional, cell-based
[16] = Selectivity index, ratio of IC50 for mouse BALB/3T3 cells to IC50 for human CEM/C2 cells; type: toxicity; details: BALB/3T3 cells versus CEM/C2 cells, read-out: Ratio IC50
[17] = Selectivity index, ratio of IC50 for mouse BALB/3T3 cells to IC50 for human A549 cells
MCF7 [18] = assay: Antiproliferative activity against human MCF7 cells after 72 hrs by SRB assay; type: functional, cell-based; details: MCF7, 72 h; summary of the method: as §2
[19] = Acute toxicity in Wistar rat assessed as mortaliity topically applied to shaved dorsal skin as single dose for 24 hrs measured for 14 days; details: in vivo, topical or ocular
Summary of the method: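 Wistar rats, 5 males and 5 females; single 2000 mg/kg bw dermal application to shaved dorsal skin (about 41 cm2 per male, 31 cm2 per female) for 24 h. General and detailed clinical observations daily over a 14-day observation period, then animals euthanized; treated skin examined for pathological changes.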

[20] = Acute toxicity in Balbc/cmdb mouse assessed as clinical signs at 300 mg/kg, po administered as single dose in first stage of experiment measured for 14 days; type: organism-based; details: in vivo, 336 h; summary of the method: as §1
HL-60 [21] = assay: Increase in caspase 3/7 activation in human HL60 cells using Ac-DEVD-ACC as substrate at 3 ug/ml after 24 hrs by fluorescence assay relative to control; type: functional, cell-based
Summary of the method: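 HL-60 exposed 24 h to 3 µg/mL (DMSO control), lysed at 1.2 × 10^6 cells/mL in HEPES/sucrose/Triton lysis buffer pH 7.3 for 30 min at 4°C. Lysate added to DTT-containing reaction buffer with Ac-DEVD-ACC at 10 µM final (ex 360/em 460 nm). Fluorescence recorded 90 min at 37°C, normalized to Lowry protein, and expressed relative to untreated control; three experiments.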

CCOC(=O)C1(C(=O)OCC)Cc2cc(OCc3ccccc3)cc(OCc3ccccc3)c2C=N1
Ratio IC50 (MCF7 [1]): 15 | Activity [2]: Non-Toxic | selectivity ratio [3]: 51.3 | selectivity ratio [4]: 59.8 | selectivity ratio [5]: 0.5 | pIC50 (MV4-11): 4.19 | pIC50 (PC-3): 5.38 | Activity [6]: Toxic | pIC50 (LoVo): 5.96 | Activity (HL-60 [7]): Active | Activity [8]: Toxic | pIC50 (K562): 4.15 | selectivity ratio [9]: 10.9 | selectivity ratio [10]: 5.8 | pIC50 (Raji): 6.22 | pIC50 [11]: 3.00 | Ratio IC50 [12]: 2.7 | selectivity ratio [13]: 3.7 | Ratio IC50 [14]: 4.8 | selectivity ratio [15]: 4 to 8 | pIC50 (MCF10): 4.40 | pIC50 (CCRF-CEM): 6.15 | selectivity ratio [16]: 89.7 | Ratio IC50 [17]: 2.7 | pIC50 (MCF7 [18]): 5.02 | LD50 at 14 days [19]: > 2000 mg/kg | Activity [20]: Non-Toxic | Activity (HL-60 [21]): Active
